Test results taken from ChEMBL document CHEMBL4400539, “Discovery of a Novel Chemotype of Histone Lysine Methyltransferase EHMT1/2 (GLP/G9a) Inhibitors: Rational Design, Synthesis, Biological Evaluation, and Co-crystal Structure” (J Med Chem, 2019).
Active and inactive are the calls of the source. The calls are words filed in the database; no cut-off is given here.

Tests used:
[1] = target: DNA (cytosine-5)-methyltransferase 1 (Homo sapiens, UniProt P26358); assay: Inhibition of N-terminal GST-tagged recombinant full length human DNMT1 (2 to 1632 residues) using poly(dI-dC)):poly(dI-dC) as substrate preincubated for 20 mins followed by [3H]-SAM and measured after 60 mins by scintillation counting
[2] = target: T1, Histone-lysine N-methyltransferase EHMT2 (Homo sapiens, UniProt Q96KQ7); assay: Inhibition of recombinant human G9a using biotinylated-Histone H3 peptide (1 to 21 residues) after 30 mins in presence of SAM by AlphaLISA assay
T1 sequence (Q96KQ7 whole entry): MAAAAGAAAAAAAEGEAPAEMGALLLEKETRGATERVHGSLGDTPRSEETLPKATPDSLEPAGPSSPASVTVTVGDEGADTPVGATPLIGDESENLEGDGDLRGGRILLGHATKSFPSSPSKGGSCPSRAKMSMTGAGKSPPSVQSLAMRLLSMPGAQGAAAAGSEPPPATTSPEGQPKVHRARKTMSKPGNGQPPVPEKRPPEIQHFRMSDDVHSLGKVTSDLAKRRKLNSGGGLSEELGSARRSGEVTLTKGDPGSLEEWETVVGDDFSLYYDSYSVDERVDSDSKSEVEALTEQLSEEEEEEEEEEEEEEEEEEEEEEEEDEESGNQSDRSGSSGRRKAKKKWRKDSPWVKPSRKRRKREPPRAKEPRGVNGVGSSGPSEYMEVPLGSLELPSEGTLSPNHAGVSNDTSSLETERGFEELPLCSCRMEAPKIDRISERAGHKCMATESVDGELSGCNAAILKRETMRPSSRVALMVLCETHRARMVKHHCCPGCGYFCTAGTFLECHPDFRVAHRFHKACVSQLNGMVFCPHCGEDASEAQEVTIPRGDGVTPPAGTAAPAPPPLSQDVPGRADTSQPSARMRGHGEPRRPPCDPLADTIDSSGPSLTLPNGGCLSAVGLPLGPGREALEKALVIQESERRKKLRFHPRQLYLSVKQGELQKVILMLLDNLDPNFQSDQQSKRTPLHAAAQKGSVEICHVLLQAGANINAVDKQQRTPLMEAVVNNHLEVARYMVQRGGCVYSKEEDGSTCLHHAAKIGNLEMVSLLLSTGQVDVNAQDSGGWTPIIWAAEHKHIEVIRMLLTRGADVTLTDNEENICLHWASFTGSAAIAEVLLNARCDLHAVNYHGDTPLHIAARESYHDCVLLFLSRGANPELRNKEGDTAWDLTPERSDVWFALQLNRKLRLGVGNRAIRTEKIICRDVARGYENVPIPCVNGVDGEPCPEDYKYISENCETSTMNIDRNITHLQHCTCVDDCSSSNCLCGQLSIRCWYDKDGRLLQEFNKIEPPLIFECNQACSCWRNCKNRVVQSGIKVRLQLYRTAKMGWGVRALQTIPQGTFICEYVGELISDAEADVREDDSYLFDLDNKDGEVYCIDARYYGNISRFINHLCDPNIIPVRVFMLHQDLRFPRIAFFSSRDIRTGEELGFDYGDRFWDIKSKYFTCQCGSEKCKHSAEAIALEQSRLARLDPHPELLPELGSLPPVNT

[3] = target: T2, Histone-lysine N-methyltransferase EHMT1 (Homo sapiens) (UniProt Q9H9B1); assay: Inhibition of recombinant human GLP at 25 uM using biotinylated-Histone H3 peptide (1 to 21 residues) after 30 mins by AlphaLISA assay relative to control
T2 sequence (whole entry): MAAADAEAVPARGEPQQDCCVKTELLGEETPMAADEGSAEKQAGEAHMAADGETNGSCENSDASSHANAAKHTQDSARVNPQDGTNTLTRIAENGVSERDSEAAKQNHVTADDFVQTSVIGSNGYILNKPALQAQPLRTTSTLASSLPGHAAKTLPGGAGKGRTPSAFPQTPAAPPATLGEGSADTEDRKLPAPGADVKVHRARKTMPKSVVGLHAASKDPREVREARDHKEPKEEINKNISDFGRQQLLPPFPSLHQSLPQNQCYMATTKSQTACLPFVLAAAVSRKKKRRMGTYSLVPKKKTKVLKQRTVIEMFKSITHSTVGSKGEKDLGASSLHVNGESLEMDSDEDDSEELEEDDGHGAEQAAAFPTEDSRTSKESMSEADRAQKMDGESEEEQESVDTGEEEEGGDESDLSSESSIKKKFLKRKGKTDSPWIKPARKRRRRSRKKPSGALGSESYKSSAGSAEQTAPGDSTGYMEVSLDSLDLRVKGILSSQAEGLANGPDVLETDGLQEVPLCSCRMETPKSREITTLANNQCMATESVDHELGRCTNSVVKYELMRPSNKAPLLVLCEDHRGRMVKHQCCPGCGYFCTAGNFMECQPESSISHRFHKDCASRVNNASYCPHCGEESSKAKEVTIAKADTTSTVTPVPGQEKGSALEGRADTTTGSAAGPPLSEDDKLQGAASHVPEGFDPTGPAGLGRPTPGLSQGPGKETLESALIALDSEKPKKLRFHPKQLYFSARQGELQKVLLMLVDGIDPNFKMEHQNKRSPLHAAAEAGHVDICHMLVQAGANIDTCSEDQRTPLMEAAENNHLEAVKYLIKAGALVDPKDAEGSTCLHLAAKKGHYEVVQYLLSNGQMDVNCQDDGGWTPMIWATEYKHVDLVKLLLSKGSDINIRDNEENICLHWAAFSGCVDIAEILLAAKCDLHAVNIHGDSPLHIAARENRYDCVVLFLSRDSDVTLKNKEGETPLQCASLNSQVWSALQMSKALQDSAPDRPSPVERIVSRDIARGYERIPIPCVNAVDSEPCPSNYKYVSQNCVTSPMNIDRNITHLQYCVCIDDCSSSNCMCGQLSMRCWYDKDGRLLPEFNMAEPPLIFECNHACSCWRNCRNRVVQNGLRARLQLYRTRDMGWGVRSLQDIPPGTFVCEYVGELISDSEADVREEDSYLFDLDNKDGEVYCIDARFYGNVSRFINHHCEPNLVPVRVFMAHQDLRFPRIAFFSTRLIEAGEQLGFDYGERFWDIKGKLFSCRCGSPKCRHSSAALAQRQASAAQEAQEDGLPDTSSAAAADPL

[4] = target: T1, Histone-lysine N-methyltransferase EHMT2; assay: Competitive inhibition of recombinant human G9a using biotinylated-Histone H3 peptide (1 to 21 residues) as substrate at varying concentration after 30 mins in presence SAM by Lineweaver-Burk plot analysis
[5] = target: Protein arginine N-methyltransferase 1 (Homo sapiens) (UniProt Q99873); assay: Inhibition of recombinant human PRMT1 at 10 to 25 uM using biotinylated-Histone H4 peptide (1 to 21 residues) as substrate preincubated for 30 mins followed by substrate addition and measured after 60 mins in presence of SAM by AlphaLISA assay relative to control
Outline: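 Biotinylated H4(1–21) peptide plus SAM then added for 60 min: PRMT1 0.9 nM, peptide 100 nM, SAM 2 μM; PRMT3 23 nM, peptide 50 nM, SAM 10 μM. Anti-H4R3me AlphaLISA; 10 and 25 μM; three experiments, mean ± SD.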

Protein arginine N-methyltransferase 1 (Homo sapiens), sequence (Q99873 whole entry, looked up, the tested form may be a part): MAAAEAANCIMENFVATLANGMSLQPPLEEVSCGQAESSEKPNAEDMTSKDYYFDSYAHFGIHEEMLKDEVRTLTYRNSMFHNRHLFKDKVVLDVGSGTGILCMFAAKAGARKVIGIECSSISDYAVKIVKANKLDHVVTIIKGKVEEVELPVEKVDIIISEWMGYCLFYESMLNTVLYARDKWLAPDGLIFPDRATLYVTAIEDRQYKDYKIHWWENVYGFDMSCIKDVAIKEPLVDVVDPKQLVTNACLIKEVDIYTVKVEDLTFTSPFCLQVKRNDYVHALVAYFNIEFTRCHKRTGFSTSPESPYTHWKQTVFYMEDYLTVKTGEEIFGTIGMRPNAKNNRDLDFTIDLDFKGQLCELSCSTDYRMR
DNA (cytosine-5)-methyltransferase 1, sequence (P26358 whole entry, the tested form may be a part): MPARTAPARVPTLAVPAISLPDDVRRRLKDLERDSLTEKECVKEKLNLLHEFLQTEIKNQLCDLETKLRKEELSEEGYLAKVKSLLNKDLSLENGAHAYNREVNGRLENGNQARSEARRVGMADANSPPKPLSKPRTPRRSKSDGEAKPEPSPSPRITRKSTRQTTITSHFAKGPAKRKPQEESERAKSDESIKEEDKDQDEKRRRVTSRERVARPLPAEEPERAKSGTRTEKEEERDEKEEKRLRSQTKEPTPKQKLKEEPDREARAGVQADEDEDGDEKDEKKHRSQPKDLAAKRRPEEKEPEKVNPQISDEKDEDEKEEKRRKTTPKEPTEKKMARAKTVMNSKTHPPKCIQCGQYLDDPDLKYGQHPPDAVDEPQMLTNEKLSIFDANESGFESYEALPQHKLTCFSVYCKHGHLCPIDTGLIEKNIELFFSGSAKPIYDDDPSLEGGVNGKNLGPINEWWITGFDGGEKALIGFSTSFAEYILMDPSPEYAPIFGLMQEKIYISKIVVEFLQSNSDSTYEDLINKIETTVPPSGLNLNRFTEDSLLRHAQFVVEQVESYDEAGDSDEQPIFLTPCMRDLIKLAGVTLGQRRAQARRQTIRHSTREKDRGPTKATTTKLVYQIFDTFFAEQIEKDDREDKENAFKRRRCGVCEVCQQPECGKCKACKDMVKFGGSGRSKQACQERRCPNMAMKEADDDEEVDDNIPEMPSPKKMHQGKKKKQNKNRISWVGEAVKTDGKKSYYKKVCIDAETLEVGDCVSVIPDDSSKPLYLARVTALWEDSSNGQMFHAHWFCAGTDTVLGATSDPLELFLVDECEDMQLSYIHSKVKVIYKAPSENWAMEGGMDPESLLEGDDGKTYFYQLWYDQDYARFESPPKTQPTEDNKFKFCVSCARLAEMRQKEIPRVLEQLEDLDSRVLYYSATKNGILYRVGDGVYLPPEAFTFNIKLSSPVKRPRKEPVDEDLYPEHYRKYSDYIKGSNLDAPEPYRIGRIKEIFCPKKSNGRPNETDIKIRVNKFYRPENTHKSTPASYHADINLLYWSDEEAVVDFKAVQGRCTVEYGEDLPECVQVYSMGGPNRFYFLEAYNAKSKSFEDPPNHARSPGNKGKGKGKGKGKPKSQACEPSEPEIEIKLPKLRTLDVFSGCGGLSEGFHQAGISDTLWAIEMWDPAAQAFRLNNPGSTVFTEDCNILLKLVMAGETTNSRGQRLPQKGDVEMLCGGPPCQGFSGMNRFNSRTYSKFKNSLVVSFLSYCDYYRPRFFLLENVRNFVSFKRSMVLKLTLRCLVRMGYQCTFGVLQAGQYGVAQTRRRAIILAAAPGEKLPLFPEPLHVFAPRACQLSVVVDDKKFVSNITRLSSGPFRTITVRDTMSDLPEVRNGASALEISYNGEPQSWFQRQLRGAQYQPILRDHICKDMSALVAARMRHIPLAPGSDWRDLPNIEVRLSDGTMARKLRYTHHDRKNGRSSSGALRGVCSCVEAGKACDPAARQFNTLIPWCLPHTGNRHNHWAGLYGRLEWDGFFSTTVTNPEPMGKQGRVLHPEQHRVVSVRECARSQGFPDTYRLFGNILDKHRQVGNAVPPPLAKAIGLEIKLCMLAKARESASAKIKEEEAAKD

IC50 [1]: 3100 nM
IC50 [2]: 23 nM
inhibition [3]: 98%
Ki [4]: 13.8 nM
inhibition [5]: inactive
SMILES: COc1cc2c(cc1OCCCN1CCCC1)N=C(C1CCCCC1)CN=C2NC1CCN(C(C)C)CC1
